In PMC8828683 (Stem Cell Reports, 2022):

Legend:
Type in all cases: cell-based, human
NTERA-2 ECC [1] = assay: Cells with <2N DNA by FACS of permeabilized cells stained with PI; settings: Homo sapiens, NTERA2, read-out: IC50 DNA (50% of cells with <2N DNA)
Procedure, shortened: (§1)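 Cells were exposed to a range of test compound concentrations alongside vehicle (DMSO) controls. They were then permeabilized, stained with propidium iodide, and DNA content was read by flow cytometry. IC50 is the concentration at which 50% of cells hold <2N DNA, from 3 independent repetitions with SEM. Line averages and differentiated/pluripotent ratios are derived from these IC50s. NTERA-2 was also run as a time course at 5 μM, normalized to vehicle at each time point.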

[2] = system: HFF-1 normal skin fibroblast; assay: Live cells / PCD by FACS of nonpermeabilized cells stained with annexin-V and PI; settings: Homo sapiens, HFF-1, read-out: IC50 Live Cells
Procedure, shortened: (§2)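 Cells were seeded so that vehicle wells stayed subconfluent, then treated with a range of test compound concentrations for 4 days. Without permeabilization, they were stained with annexin-V-FITC and propidium iodide and analysed by flow cytometry. Double-negative cells (Q3) were scored as live and Q1+Q2 as programmed death. Vehicle was set to 100% viable and 0% dead. Results are the mean of three independent assays with SEM; group averages and ratios are derived from the IC50s.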

[3] = system: HFF-1 normal skin fibroblast; assay: Cells with <2N DNA by FACS of permeabilized cells stained with PI; settings: Homo sapiens, HFF-1, read-out: IC50 DNA (50% of cells with <2N DNA)
Procedure, shortened: as §1

NTERA-2 ECC [4] = assay: Live cells / PCD by FACS of nonpermeabilized cells stained with annexin-V and PI
Procedure, shortened: as §2

IC50 (NTERA-2 ECC [1]): 400 nM
IC50 (NTERA-2 ECC [4]; Homo sapiens, NTERA2, 96 h, read-out: IC50 Live Cells): 200 nM
SMILES: Cc1cccc(/C=N/Nc2cc(N3CCOCC3)nc(OCCc3ccccn3)n2)c1 [Apilimod]
IC50 [2]: > 10000 nM
IC50 [3]: > 10000 nM
Effectiveness relative to WX8 (NTERA-2 ECC [4]; NTERA-2 cells): about 10 times
